Laboratory results from ChEMBL document CHEMBL1123669 (J Med Chem, 1987).

Legend:
Homo sapiens = organism: Homo sapiens; assay: Inhibition of ADP-induced platelet aggregation; assay type: functional
How it was run: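 Human citrated PRP (200g, 15 min, room temperature), aspirin-free donors. Compound in DMF or Me2SO preincubated 5 min with stirred PRP at 37 °C. Aggregation induced by 5 μM ADP, followed turbidimetrically. Repeated at least twice with different donors; IC50 graphical.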

Rattus norvegicus [1] = organism: Rattus norvegicus; assay: Inhibition of rat heart cAMP phosphodiesterase (weak partial inhibition)
Phosphodiesterase 3 [2] = biological target: T1, Phosphodiesterase 3 (Homo sapiens, UniProt Q14432+Q13370); assay: In vitro inhibition of cyclic AMP phosphodiesterase from human platelets.
Rattus norvegicus [3] = organism: Rattus norvegicus; assay: Inhibition of rat heart cAMP phosphodiesterase
Phosphodiesterase 3 [4] = biological target: T1, Phosphodiesterase 3; assay: Inhibition of human platelet cAMP phosphodiesterase at 10e-4 M

IC50 (Homo sapiens) [µM] | IC25 (Rattus norvegicus [1]) [µM] | IC50 (Phosphodiesterase 3 [2]) [µM] | IC25 (Rattus norvegicus [3]) [µM] | IC50 (Phosphodiesterase 3 [4]) [µM] | SMILES
2.6 | > 100 | – | – | – | O=C1CN2Cc3c(ccc(Cl)c3Cl)N=C2N1 [ANAGRELIDE]
4 | – | 1.5 | – | – | COc1ccc2c(c1)CN1CC(=O)NC1=N2
1.9 | – | – | 0.7 | – | CN(C(=O)CCCOc1ccc2[nH]c(=O)ccc2c1)C1CCCCC1 [CILOSTAMIDE]
– | – | 13 | – | – | COc1ccc2c(c1)CSC(=O)N2
– | – | 21 | – | – | COc1ccc2nc(O)sc2c1
– | – | – | – | 35 | COc1ccc2c(c1)CNC(=O)N2
– | – | 1.35 | 1.5 | – | CN(C(=O)CCCOc1ccc2c(c1)CCC(=O)N2)C1CCCCC1
0.11 | – | 0.01 | 0.6 | – | CN(C(=O)CCCOc1ccc2c(c1)CN1CC(=O)NC1=N2)C1CCCCC1 [LIXAZINONE]
– | – | 1.3 | 0.88 | – | CN(C(=O)CCCOc1ccc2c(c1)CNC(=O)N2)C1CCCCC1
– | – | 0.19 | 0.38 | – | CN(C(=O)CCCOc1ccc2c(c1)CSC(=O)N2)C1CCCCC1
– | – | 3.4 | 1.3 | – | CN(C(=O)CCCOc1ccc2c(c1)OCC(=O)N2)C1CCCCC1
– | – | 100 | – | – | COc1ccc2c(c1)COC(=O)N2
– | – | 10 | > 10 | – | CN(C(=O)CCCOc1ccc2nc(O)sc2c1)C1CCCCC1
– | – | 3.6 | 50 | – | CN(C(=O)CCCOc1ccc2c(c1)C(=O)NCC(=O)N2)C1CCCCC1
– | – | 4.4 | > 30 | – | CN(C(=O)CCCOc1ccc2[nH]c(=O)oc(=O)c2c1)C1CCCCC1
62 | – | 0.29 | 0.32 | – | CCCCCCOc1ccc2c(c1)CN1CC(=O)NC1=N2
– | – | 1.8 | 1.4 | – | CN(C(=O)CCCOc1ccc2c(c1)SCC(=O)N2)C1CCCCC1
– | – | 1.15 | 1.3 | – | CN(C(=O)CCCOc1ccc2[nH]c(=O)[nH]c(=O)c2c1)C1CCCCC1
– | – | 1.15 | 1 | – | CN(C(=O)CCCOc1ccc2c(c1)COC(=O)N2)C1CCCCC1
